Results: BindingDB's records for doi:10.1016/j.bmc.2022.116974 (University of Maryland, 2022)

These molecules were tested against Galectin-3 (Homo sapiens, UniProt P17931) (assay: Binding affinity to human galectin 3 by surface plasma resonance analysis).
Outline: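 Recombinant human Gal-3 amine-coupled to a CM5 chip (about 1000 RU) with an ethanolamine reference channel. Analytes were serially diluted in 0.01 M HEPES pH 7.4, 0.15 M NaCl and 0.005% P20, then run at 25 °C and 30 μL/min with 120 s association and 300 s dissociation, followed by 3 M MgCl2 regeneration. EC50 was taken from the fitted binding curve.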

Sequence of Galectin-3 (P17931 whole entry): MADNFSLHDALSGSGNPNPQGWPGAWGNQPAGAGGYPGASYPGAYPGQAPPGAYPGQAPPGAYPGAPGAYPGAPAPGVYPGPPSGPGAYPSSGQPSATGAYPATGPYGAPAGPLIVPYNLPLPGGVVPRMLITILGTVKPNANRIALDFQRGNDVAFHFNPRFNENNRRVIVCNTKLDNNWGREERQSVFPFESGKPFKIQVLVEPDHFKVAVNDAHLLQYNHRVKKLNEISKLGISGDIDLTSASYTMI

Row | EC50 [mM] | Structure (SMILES)
1 | > 1 | [N-]=[N+]=NCCOCCOCCO[C@@H]1O[C@H](CO)[C@@H](O[C@@H]2O[C@H](CO)[C@H](O)[C@H](O)[C@H]2O)[C@H](O)[C@H]1O
2 | > 1 | CC(=O)N[C@H]1[C@@H](OCCOCCOCCN=[N+]=[N-])O[C@H](CO)[C@H](O)[C@@H]1O
3 | > 1 | CC(=O)N[C@H]1[C@@H](OCCOCCOCCN=[N+]=[N-])O[C@H](CO)[C@H](O)[C@@H]1O[C@@H]1O[C@H](CO)[C@H](O)[C@H](O)[C@H]1O
